Laboratory results: ChEMBL document CHEMBL1125291, “New 8-(trifluoromethyl)-substituted quinolones. The benefits of the 8-fluoro group with reduced phototoxic risk” (1992)
In brackets after ≈: the same amount, converted by molar mass. Several values for one entry are separate records, joined by “and”; a condition that tells them apart may be missing. Identical values can stand only once.

Experiments:
[1] = Number of mice which show positive phototoxic reaction in 5 mice at peroral dose; assay type: functional, Mus musculus
Outline: (§1)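 Depilated female CD-1 mice got a single oral (gavage) or subcutaneous dose, then UVA (320–400 nm) exposure for 3 h starting 1 h post-dose. This was repeated for up to 4 consecutive days. Initial doses were 30, 100 and 300 mg/kg. PTD50 was derived by probit. First day of positive reaction and no-effect dose were taken from the raw data.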

[2] = Number of mice which show positive phototoxic reaction in 5 mice at subcutaneous dose; assay type: functional, Mus musculus; outline: as §1
Escherichia coli [3] = experiment: In vivo efficacy in mouse protection test in Escherichia coli Vogel administered by subcutaneous injection.; assay type: functional; details: for ED50: Escherichia coli, sc, read-out: PD50
Outline: (§2)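 Acute lethal systemic infections in female Charles River CD-1 mice. A single dose was given at challenge, orally by gavage or by subcutaneous injection. PD50 (median protective dose, mg/kg) was determined.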

Escherichia coli [4] = experiment: In vivo efficacy in mouse protection test in Escherichia coli Vogel dose administered orally by gavage.; assay type: functional; details: for ED50: Escherichia coli, po, read-out: PD50; outline: as §2
Escherichia coli [5] = experiment: Minimum inhibitory concentration (MIC) against gram negative bacteria Escherichia coli H-560.; assay type: functional
Outline: (§3)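 MICs were determined by standard broth microtitration against 11 Gram-positive and Gram-negative organisms, in µg/mL. Values come from duplicate or triplicate experiments and are accurate to ±50%.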

Escherichia coli [6] = experiment: Minimum inhibitory concentration (MIC) against gram negative bacteria Escherichia coli Vogel.; assay type: functional; outline: as §3
Klebsiella pneumoniae = experiment: Minimum inhibitory concentration (MIC) against gram negative bacteria Klebsiella pneumoniae MGH-2.; assay type: functional; outline: as §3
Mus musculus [7] = experiment: Dose required to induce phototoxic reaction in 50% of mice by […] reactions at different dosage forms after sc administration; assay type: functional
Outline: (§4)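 Phototoxic skin reaction test in depilated female CD-1 mice. A single oral dose (gavage) or subcutaneous dose was given, followed 1 h later by 3 h of UVA exposure (320–400 nm). The regimen was repeated for up to 4 consecutive days, with initial doses of 30, 100 and 300 mg/kg. PTD50 was derived by the probit method. The first day of positive reaction and the no-effect dose were taken from the raw data.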

Mus musculus [8] = species: Mus musculus; experiment: Dose required to induce phototoxic reaction in 50% of mice by probit method at different dosage forms.; assay type: functional
Mus musculus [9] = experiment: (§5) Maximum tolerance dose was measured for phototoxic skin reaction by sc administration; assay type: functional; outline: as §1
Mus musculus [10] = species: Mus musculus; experiment: Dose which has no effect to induce phototoxic reaction in 50% of mice by probit method.; assay type: functional
Mus musculus [11] = experiment: Compound's dose which has no effect to induce phototoxic reaction in 50% of mice by […] reactions after sc administration; assay type: functional; outline: as §4
Mus musculus [12] = experiment: Days of the first positive reaction in […] mice after sc administration; assay type: functional; outline: as §4
Mus musculus [13] = experiment: Maximum tolerance dose was measured for phototoxic skin reaction by po administration; assay type: functional
Mus musculus [14] = experiment: as §5; assay type: functional; outline: as §1; remark: listed apart in the source
[15] = Minimum inhibitory concentration (MIC) against gram negative bacteria Prot. rettgeri M-1771.; assay type: functional, Providencia rettgeri; outline: as §3
Pseudomonas aeruginosa [16] = experiment: In vivo efficacy (s.c.) against Pseudomonas aeruginosa in mouse protection test; assay type: functional; details: for ED50: Pseudomonas aeruginosa, sc, read-out: PD50; outline: as §2
Pseudomonas aeruginosa [17] = experiment: In vivo efficacy (orally) against Pseudomonas aeruginosa in mouse protection test; assay type: functional; details: for ED50: Pseudomonas aeruginosa, po, read-out: PD50; outline: as §2
Pseudomonas aeruginosa [18] = experiment: Minimum inhibitory concentration (MIC) against gram negative bacteria Pseudomonas aeruginosa UI-18.; assay type: functional; outline: as §3
Streptococcus pyogenes [19] = experiment: In vivo efficacy (s.c.) against Streptococcus pyogenes C-203 in mouse protection test; assay type: functional; details: for ED50: Streptococcus pyogenes, sc, read-out: PD50; outline: as §2
Streptococcus pyogenes [20] = experiment: In vivo efficacy (orally) against Streptococcus pyogenes C-203 in mouse protection test; assay type: functional; details: for ED50: Streptococcus pyogenes, po, read-out: PD50; outline: as §2
Staphylococcus aureus [21] = experiment: Minimum inhibitory concentration (MIC) against gram positive bacteria Staphylococcus aureus H-228.; assay type: functional; outline: as §3
Staphylococcus aureus [22] = experiment: Minimum inhibitory concentration (MIC) against gram positive bacteria Staphylococcus aureus UC-76.; assay type: functional; outline: as §3
Enterococcus faecalis = experiment: Minimum inhibitory concentration (MIC) against gram positive bacteria Streptococcus faecalis MGH-2.; assay type: functional; outline: as §3
Streptococcus pneumoniae [23] = experiment: Minimum inhibitory concentration (MIC) against gram positive bacteria Streptococcus pneumoniae SV-1.; assay type: functional; outline: as §3
Streptococcus pyogenes [24] = experiment: Minimum inhibitory concentration (MIC) against gram positive bacteria Streptococcus pyogenes C-203.; assay type: functional; outline: as §3
Streptococcus pneumoniae [25] = experiment: In vivo efficacy (s.c.) against Streptococcus pneumoniae SV-1 in mouse protection test; assay type: functional; details: for ED50: Streptococcus pneumoniae, sc, read-out: PD50; outline: as §2
Streptococcus pneumoniae [26] = experiment: In vivo efficacy (orally) against Streptococcus pneumoniae SV-1 in mouse protection test; assay type: functional; details: for ED50: Streptococcus pneumoniae, po, read-out: PD50; outline: as §2
Mus musculus [27] = species: Mus musculus; experiment: Days of the first positive reaction in […] mice.; assay type: functional; outline: as §4
Mus musculus [28] = species: Mus musculus; experiment: Number of mice which show positive phototoxic reaction.; assay type: functional; outline: as §4
Enterobacter cloacae = experiment: Minimum inhibitory concentration (MIC) against gram negative bacteria Enterobacter cloacae MA-2646.; assay type: functional
[29] = Days of the first positive reaction in […] mice; assay type: functional, Mus musculus; outline: as §1
Mus musculus [30] = species: Mus musculus; experiment: Number of mice which show positive phototoxic reaction in 5 mice; assay type: functional
Mus musculus [31] = species: Mus musculus; experiment: Dose required to induce phototoxic reaction in 50% of mice by […] reactions at different dosage forms; assay type: functional; outline: as §1
[32] = Escherichia coli, read-out: MIC
[33] = Klebsiella pneumoniae, read-out: MIC
[34] = Providencia rettgeri, read-out: MIC
[35] = Pseudomonas aeruginosa, read-out: MIC
[36] = Staphylococcus aureus, read-out: MIC
[37] = Enterococcus faecalis, read-out: MIC
[38] = Streptococcus pneumoniae, read-out: MIC
[39] = Streptococcus pyogenes, read-out: MIC

With `O=C(O)c1cn(C2CC2)c2cc(N3CCNCC3)c(F)cc2c1=O` [CIPROFLOXACIN] the “No. of pos rxns” value [1] was 0, the “No. of pos rxns” value [2] was 5 and the PD50 (Escherichia coli [3]) was 0.25 mg/kg. It also gave an ED50 (Escherichia coli [3]) of 0.25 mg/kg, a PD50 (Escherichia coli [4]) of 1.2 mg/kg and an ED50 (Escherichia coli [4]) of 1.2 mg/kg. For the same molecule, the MIC (Escherichia coli [5]) was 0.025 µg/mL (≈ 0.0754 µM), the MIC (Escherichia coli [5]; [32]) was 0.025 µg/mL (≈ 0.0754 µM) and the MIC (Escherichia coli [6]) was 0.025 µg/mL (≈ 0.0754 µM). It also gave an MIC (Escherichia coli [6]; [32]) of 0.025 µg/mL (≈ 0.0754 µM), an MIC (Klebsiella pneumoniae) of 0.05 µg/mL (≈ 0.151 µM) and an MIC (Klebsiella pneumoniae; [33]) of 0.05 µg/mL (≈ 0.151 µM). The PTD50 (Mus musculus [7]) was 172 mg/kg, the PTD50 (Mus musculus [8]) was >300 mg kg-1 and 172 and the MTD (Mus musculus [9]) was 100 mg/kg. For the same molecule, the No effect dose (Mus musculus [10]) was 300 mg kg-1 and 100, the No effect dose (Mus musculus [11]) was 100 mg/kg and the “Day of first positve reaction” value (Mus musculus [12]) was 2. It also gave an MTD (Mus musculus [13]) of 300 mg/kg, an MTD (Mus musculus [14]) of 100 mg/kg and an MIC [15] of 0.1 µg/mL (≈ 0.302 µM). For the same molecule, the MIC [15, 34] was 0.1 µg/mL (≈ 0.302 µM), the PD50 (Pseudomonas aeruginosa [16]) was 5 mg/kg and the ED50 (Pseudomonas aeruginosa [16]) was 5 mg/kg. For the same molecule, the PD50 (Pseudomonas aeruginosa [17]) was 25 mg/kg, the ED50 (Pseudomonas aeruginosa [17]) was 25 mg/kg and the MIC (Pseudomonas aeruginosa [18]) was 0.2 µg/mL (≈ 0.604 µM). For the same molecule, the MIC (Pseudomonas aeruginosa [18]; [35]) was 0.2 µg/mL (≈ 0.604 µM), the PD50 (Streptococcus pyogenes [19]) was 19 mg/kg and the ED50 (Streptococcus pyogenes [19]) was 19 mg/kg. The PD50 (Streptococcus pyogenes [20]) was 180 mg/kg, the ED50 (Streptococcus pyogenes [20]) was 180 mg/kg and the MIC (Staphylococcus aureus [21]) was 1.6 µg/mL (≈ 4.83 µM). It also gave an MIC (Staphylococcus aureus [21]; [36]) of 1.6 µg/mL (≈ 4.83 µM), an MIC (Staphylococcus aureus [22]) of 0.1 µg/mL (≈ 0.302 µM) and an MIC (Staphylococcus aureus [22]; [36]) of 0.1 µg/mL (≈ 0.302 µM). For the same molecule, the MIC (Enterococcus faecalis) was 1.6 µg/mL (≈ 4.83 µM), the MIC (Enterococcus faecalis; [37]) was 1.6 µg/mL (≈ 4.83 µM) and the MIC (Streptococcus pneumoniae [23]) was 0.8 µg/mL (≈ 2.41 µM). It also gave an MIC (Streptococcus pneumoniae [23]; [38]) of 0.8 µg/mL (≈ 2.41 µM), an MIC (Streptococcus pyogenes [24]) of 0.4 µg/mL (≈ 1.21 µM) and an MIC (Streptococcus pyogenes [24]; [39]) of 0.4 µg/mL (≈ 1.21 µM). It also gave a PD50 (Streptococcus pneumoniae [25]) of 29 mg/kg, an ED50 (Streptococcus pneumoniae [25]) of 29 mg/kg and a PD50 (Streptococcus pneumoniae [26]) of 260 mg/kg. The ED50 (Streptococcus pneumoniae [26]) was 260 mg/kg.
For `NC1CCCN(c2c(F)cc3c(=O)c(C(=O)O)cn(C4CC4)c3c2C(F)(F)F)C1` (stereo not given), the “Day of first positve reaction” value (Mus musculus [27]) was 0, the No. of pos rxns (Mus musculus [28]) was 0 and the ED50 (Escherichia coli [3]) was 3.2 mg/kg. The ED50 (Escherichia coli [4]) was 11.8 mg/kg, the MIC (Escherichia coli [5]; [32]) was 0.1 µg/mL (≈ 0.242 µM) and the MIC (Escherichia coli [6]; [32]) was 0.1 µg/mL (≈ 0.242 µM). It also gave an MIC (Enterobacter cloacae) of 0.1 µg/mL (≈ 0.242 µM), an MIC (Klebsiella pneumoniae; [33]) of 0.2 µg/mL (≈ 0.484 µM) and a PTD50 (Mus musculus [8]) of over 100 mg/kg. For the same molecule, the No effect dose (Mus musculus [10]) was 100 mg/kg, the MTD (Mus musculus [13]) was 100 mg/kg and the MIC [15, 34] was 0.4 µg/mL (≈ 0.968 µM). The MIC (Pseudomonas aeruginosa [18]; [35]) was 1.6 µg/mL (≈ 3.87 µM), the ED50 (Streptococcus pyogenes [19]) was 12 mg/kg and the ED50 (Streptococcus pyogenes [20]) was 35 mg/kg. For the same molecule, the MIC (Staphylococcus aureus [21]; [36]) was 0.2 µg/mL (≈ 0.484 µM), the MIC (Staphylococcus aureus [22]; [36]) was 0.025 µg/mL (≈ 0.0605 µM) and the MIC (Enterococcus faecalis; [37]) was 0.2 µg/mL (≈ 0.484 µM). It also gave an MIC (Streptococcus pneumoniae [23]; [38]) of 0.2 µg/mL (≈ 0.484 µM) and an MIC (Streptococcus pyogenes [24]; [39]) of 0.2 µg/mL (≈ 0.484 µM).
In the case of `O=C(O)c1cn(C2CC2)c2c(F)c(N3CCNCC3)c(F)cc2c1=O`, the “Day of first positve reaction” value [29] is reported as 0, the “No. of pos rxns” value (Mus musculus [30]) is reported as 0 and the ED50 (Escherichia coli [3]) is reported as 0.26 mg/kg. For the same molecule, the ED50 (Escherichia coli [4]) was 0.45 mg/kg, the MIC (Escherichia coli [5]; [32]) was 0.013 µg/mL (≈ 0.0372 µM) and the MIC (Escherichia coli [6]; [32]) was 0.05 µg/mL (≈ 0.143 µM). It also gave an MIC (Enterobacter cloacae) of 0.025 µg/mL (≈ 0.0716 µM), an MIC (Klebsiella pneumoniae; [33]) of 0.05 µg/mL (≈ 0.143 µM) and a PTD50 (Mus musculus [31]) of 171 mg/kg. It also gave a No effect dose (Mus musculus [10]) of 100 mg/kg, an MTD (Mus musculus [13]) of 100 mg/kg and an MIC [15, 34] of 0.1 µg/mL (≈ 0.286 µM). The ED50 (Pseudomonas aeruginosa [16]) was 2.5 mg/kg, the ED50 (Pseudomonas aeruginosa [17]) was 6.6 mg/kg and the MIC (Pseudomonas aeruginosa [18]; [35]) was 0.2 µg/mL (≈ 0.573 µM). The ED50 (Streptococcus pyogenes [19]) was 8.9 mg/kg, the ED50 (Streptococcus pyogenes [20]) was 33 mg/kg and the MIC (Staphylococcus aureus [21]; [36]) was 0.4 µg/mL (≈ 1.15 µM). For the same molecule, the MIC (Staphylococcus aureus [22]; [36]) was 0.1 µg/mL (≈ 0.286 µM), the MIC (Enterococcus faecalis; [37]) was 0.4 µg/mL (≈ 1.15 µM) and the MIC (Streptococcus pneumoniae [23]; [38]) was 0.8 µg/mL (≈ 2.29 µM). The MIC (Streptococcus pyogenes [24]; [39]) was 0.8 µg/mL (≈ 2.29 µM), the ED50 (Streptococcus pneumoniae [25]) was 29 mg/kg and the ED50 (Streptococcus pneumoniae [26]) was 59 mg/kg.
